Experimental data from ChEMBL document CHEMBL1128227, “Cosalane analogues with enhanced potencies as inhibitors of HIV-1 protease and integrase” (J Med Chem, 1995).
Converted amounts (≈) assume the structure as drawn.

Key:
CCRF-CEM = experiment: Cytotoxical effect against CEM cell lines was determined by reduction of cellular viability; type: functional; settings: Homo sapiens
In short: (§1)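 Compounds tested as ammonium salts. Cytotoxicity in CEM-SS, MT-4 or PBL cultures taken from the reduction in cellular viability. Values are means of at least two separate experiments.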

HEL [1] = experiment: Antiviral activity was determined against (Herpes simplex virus -2) by concentration required to reduce virus induced cytopathogenicity by 50%.; type: functional, cell-based; settings: Homo sapiens
HEL [2] = experiment: Antiviral activity was determined against Herpes simplex virus -1 TK- in HEL cells by measuring concentration required to reduce virus induced cytopathogenicity by 50%.; type: functional, cell-based; settings: Homo sapiens
HEL [3] = experiment: Antiviral activity was determined against Herpes simplex virus -1 TK-/TK+ in HEL cells by measuring concentration required to reduce virus induced cytopathogenicity by 50%.; type: functional, cell-based; settings: Homo sapiens
HEL [4] = experiment: Antiviral activity was determined against Herpes simplex virus -1 in HEL cells by measuring concentration required to reduce virus induced cytopathogenicity by 50%.; type: functional, cell-based; settings: Homo sapiens
HEL [5] = experiment: Antiviral activity was determined against Human cytomegalovirus (strain Davis) in HEL cells by measuring concentration required to reduce virus induced cytopathogenicity by 50%.; type: functional, cell-based
HEL [6] = experiment: Antiviral activity was determined against Vaccinia virus in HEL cells by measuring concentration required to reduce virus induced cytopathogenicity by 50%.; type: functional, cell-based; settings: Homo sapiens
HEL [7] = experiment: Antiviral activity was determined against Vesicular stomatitis virus in HEL cells by measuring concentration required to reduce virus induced cytopathogenicity by 50%.; type: functional, cell-based; settings: Homo sapiens
HEL [8] = experiment: Antiviral activity against HEL cells by measuring minimum cytotoxic concentration that causes a microscopically detectable alteration of normal cell morphology after 2 day of treatment.; type: functional; settings: Homo sapiens, 48 h
[9] = target: Human immunodeficiency virus type 1 integrase (Human immunodeficiency virus 1, UniProt Q7ZJM1); experiment: Inhibition of HIV -1 Integrase
In short: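 Purified HIV-1 integrase. 3'-processing and strand-transfer (integration) activities were measured with synthetic double-stranded oligonucleotides mimicking viral DNA ends. Compounds tested as ammonium salts. Values are means of at least two experiments.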

MOLT-4 [10] = experiment: Giant cell formation between HIV-1 (HTLV-IIIB) infected HUT-78 cells and uninfected MOLT-4(clone-8)cells; type: functional, cell-based; settings: Homo sapiens
In short: (§2)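 Syncytium assay: HUT-78 cells persistently infected with HIV-1 (HTLV-IIIB) or HIV-2 (LAV-2ROD) were co-cultured with uninfected MOLT-4 (clone 8) cells, and giant-cell formation was scored. Compounds tested as ammonium salts. Values are means of at least two experiments.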

MOLT-4 [11] = experiment: Giant cell formation between HIV-2 (LAV-2 rod) infected HUT-78 cells and uninfected MOLT-4(clone-8)cells; type: functional, cell-based; settings: Homo sapiens; in short: as §2
MT4 [12] = experiment: Cytotoxical effect against MT-4 cell lines was determined by reduction of cellular viability; type: functional; settings: Homo sapiens; in short: as §1
MT4 [13] = experiment: Viral cytopathicity against HIV -2 (LAV-2 rod)strain determined in MT-4 cells; type: functional, cell-based; settings: Homo sapiens
MT4 [14] = experiment: Viral cytopathicity against HIV -I (HTLV-IIIb) strain determined in MT-4 cells; type: functional, cell-based; settings: Homo sapiens
[15] = target: Human immunodeficiency virus type 1 protease (Human immunodeficiency virus 1, UniProt Q72874); experiment: Inhibition of HIV -1 protease
In short: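 Purified HIV-1 protease with the peptide substrate Ala-Ser-Glu-Asn-Tyr-Pro-Ile-Val-Glu-amide. Cleavage quantified by reverse-phase HPLC. Compounds tested as ammonium salts. Values are means of at least two experiments.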

Homo sapiens [16] = organism: Homo sapiens; experiment: Inhibition of p24 production in Peripheral blood lymphocytes; type: functional, organism-based
In short: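 Phytohemagglutinin-stimulated peripheral blood lymphocytes infected with HIV-1 WUJO. Read-out is virion-associated p24 production. Compounds tested as ammonium salts. Values are means of at least two experiments.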

Homo sapiens [17] = organism: Homo sapiens; experiment: Cytotoxical effect against PBL cell lines was determined by reduction of cellular viability; type: functional; in short: as §1
HeLa [18] = experiment: Antiviral activity was determined against Respiratory syncytial virus(strain Long) in HeLa cells by measuring concentration required to reduce virus induced cytopathogenicity by 50%.; type: functional, cell-based; settings: Homo sapiens
In short: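 RSV cytopathicity in HeLa cells. Compound added immediately after virus infection and left in the culture. Virus-induced cytopathogenicity scored at day 5 post-infection. IC50 in μg/mL.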

HeLa [19] = experiment: Antiviral activity against HeLa cells by measuring minimum cytotoxic concentration that causes a microscopically detectable alteration of normal cell morphology after 2 day of treatment.; type: functional; settings: Homo sapiens, 48 h
MDCK [20] = experiment: Antiviral activity against MDCK cells by measuring minimum cytotoxic concentration that causes a microscopically detectable alteration of normal cell morphology after 2 day of treatment.; type: functional; settings: Canis lupus familiaris, 48 h
MDCK [21] = experiment: Antiviral activity was determined against Influenza virus A(strain Ishikawa) in MDCK cells by measuring concentration required to reduce virus induced cytopathogenicity by 50%.; type: functional, cell-based; settings: Canis lupus familiaris
In short: (§3)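 Tested in MDCK cells, with compound applied right after infection and left on. Cytopathic effect of influenza A (Ishikawa) or B (Singapore) was read at day 5 pi. IC50 is the concentration halving cytopathogenicity, in µg/mL.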

MDCK [22] = experiment: Antiviral activity was determined against Influenza virus B(strain Singapore) MDCK cells by measuring concentration required to reduce virus induced cytopathogenicity by 50%.; type: functional, cell-based; settings: Canis lupus familiaris; in short: as §3
Vero [23] = experiment: Antiviral activity against Vero cells by measuring minimum cytotoxic concentration that causes a microscopically detectable alteration of normal cell morphology after 2 day of treatment.; type: functional; settings: Chlorocebus sabaeus, 48 h
Vero [24] = experiment: Antiviral activity was determined against Junin virus in Vero cells by measuring concentration required to reduce virus induced cytopathogenicity by 50%.; type: functional, cell-based; settings: Chlorocebus sabaeus
Vero [25] = experiment: Antiviral activity was determined against Tacaribe virus in Vero cells by measuring concentration required to reduce virus induced cytopathogenicity by 50%.; type: functional, cell-based; settings: Chlorocebus sabaeus

Chain of Human immunodeficiency virus type 1 integrase (Q7ZJM1 whole entry): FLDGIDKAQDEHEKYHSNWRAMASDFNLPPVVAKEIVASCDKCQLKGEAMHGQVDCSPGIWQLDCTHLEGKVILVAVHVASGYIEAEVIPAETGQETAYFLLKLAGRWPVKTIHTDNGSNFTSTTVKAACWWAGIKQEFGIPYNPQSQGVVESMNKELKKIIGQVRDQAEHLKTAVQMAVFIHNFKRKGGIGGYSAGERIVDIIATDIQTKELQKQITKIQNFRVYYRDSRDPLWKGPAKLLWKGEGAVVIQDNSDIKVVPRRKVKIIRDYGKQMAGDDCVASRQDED

Compound | CC50 (CCRF-CEM) [µM] | IC50 (HEL [1]) [µg/mL] | IC50 (HEL [2]) [µg/mL] | IC50 (HEL [3]) [µg/mL] | IC50 (HEL [4]) [µg/mL] | IC50 (HEL [5]) [µg/mL] | IC50 (HEL [6]) [µg/mL] | IC50 (HEL [7]) [µg/mL] | MCC (HEL [8]) [µg/mL] | IC50 [9] [µM] | IC50 (MOLT-4 [10]) [µM] | IC50 (MOLT-4 [11]) [µM] | CC50 (MT4 [12]) [µM] | IC50 (MT4 [13]) [µM] | IC50 (MT4 [14]) [µM] | IC50 [15] [µM] | IC50 (Homo sapiens [16]) [µM] | CC50 (Homo sapiens [17]) [µM] | IC50 (HeLa [18]) [µg/mL] | MCC (HeLa [19]) [µg/mL] | also measured
CC(C)CCCC(C)[C@H]1CC[C@H]2[C@@H]3CCC4C[C@@H](CCC=C(c5cc(Cl)c(O)c(C(=O)O)c5)c5cc(Cl)c(O)c(C(=O)O)c5)CC[C@]4(C)[C@H]3CC[C@]12C (stereo not given in full) | > 200 | 7.4 (≈ 9.64 µM) | > 20 | 20 (≈ 26 µM) | 10 (≈ 13 µM) | 2.7 (≈ 3.52 µM) | > 20 | 10 (≈ 13 µM) | > 100 | 25 | 25 | 25 | > 125 | 4 | 1.8 | 1.5 | 33 | 67 | – | – | –
CC(C)CCCC(C)[C@H]1CC[C@H]2[C@@H]3CCC4CC(=C(c5cc(Cl)c(O)c(C(=O)O)c5)c5cc(Cl)c(O)c(C(=O)O)c5)CC[C@]4(C)[C@H]3CC[C@]12C (stereo not given in full) | > 200 | 12 (≈ 16.5 µM) | > 20 | > 20 | > 20 | 2.35 (≈ 3.24 µM) | > 20 | > 20 | > 50 | > 100 | 24 | 24 | 36.7 | 6 | 2.5 | 0.35 | 59.3 | 78 | 20 (≈ 27.6 µM) | 100 | MCC (MDCK [20]): > 200 µg/mL; IC50 (MDCK [21]): 14 µg/mL (≈ 19.3 µM); IC50 (MDCK [22]): > 200 µg/mL; MCC (Vero [23]): 200 µg/mL; IC50 (Vero [24]): 16 µg/mL (≈ 22 µM); IC50 (Vero [25]): 20 µg/mL (≈ 27.6 µM)
CC(CCC=C(c1cc(Cl)c(O)c(C(=O)O)c1)c1cc(Cl)c(O)c(C(=O)O)c1)[C@H]1CC[C@H]2[C@@H]3CC[C@@H]4CC(F)(F)CC[C@]4(C)[C@H]3CC[C@]12C (stereo not given in full) | 38.5 | > 20 | > 20 | > 20 | 20 (≈ 27.8 µM) | 11 (≈ 15.3 µM) | 20 (≈ 27.8 µM) | > 20 | 50 | 2.2 | 8 | 24 | 34 | 3.5 | 27.7 | 0.39 | 24 | 69.5 | 4 (≈ 5.56 µM) | 20 | MCC (MDCK [20]): 12 µg/mL; IC50 (MDCK [21]): > 12 µg/mL; IC50 (MDCK [22]): > 12 µg/mL; MCC (Vero [23]): 20 µg/mL; IC50 (Vero [24]): > 5 µg/mL; IC50 (Vero [25]): > 5 µg/mL
